From ChEMBL document CHEMBL1145857, “Toward tissue-selective pancreatic B-cells KATP channel openers belonging to 3-alkylamino-7-halo-4H-1,2,4-benzothiadiazine 1,1-dioxides” (J Med Chem, 2003)

Tests used:
Rattus norvegicus [1] = species on record: Rattus norvegicus; experiment: Estimated selectivity ratio of ED50 and IC50 in rat was calculated; type: functional
Rattus norvegicus [2] = species on record: Rattus norvegicus; experiment: Percent inhibition of residual insulin release from rat pancreatic islets in the presence of 16.7 mM glucose at 1 uM concentration; type: functional
Method in brief: (§1)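 Islets isolated by collagenase from fed Wistar rats (180–220 g); groups of 10 islets preincubated 30 min at 37 °C in bicarbonate salt medium with 2.8 mM glucose and 0.5% dialyzed albumin under O2/CO2 95:5, then incubated 90 min at 37 °C with 16.7 mM glucose plus drug. Insulin measured by radioimmunoassay against rat insulin standard; residual release as % of drug-free 16.7 mM glucose control; IC50 estimated.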

Rattus norvegicus [3] = species on record: Rattus norvegicus; experiment: Effective dose required for relaxation of the 30 mM KCl-induced contraction of rat aortic rings; type: functional; conditions: Aorta, read-out: ED50 (the source's name)
Method in brief: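 Endothelium-denuded transverse aortic rings (3–4 mm) from fed Wistar rats (180–220 g); isometric tension by force transducer. After 60 min equilibration, contracted with 30 mM KCl; once stable, drug added cumulatively to maximal relaxation or 0.3 mM. Relaxation as % of KCl contraction; ED50 (50% inhibition of KCl plateau) from dose–response curves; mean ± SEM (n).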

Rattus norvegicus [4] = species on record: Rattus norvegicus; experiment: Percent inhibition of residual insulin release from rat pancreatic islets in the presence of 16.7 mM glucose at 50 uM concentration; type: functional; method in brief: as §1
Rattus norvegicus [5] = species on record: Rattus norvegicus; experiment: Concentration required to inhibit insulin release in rat; type: functional
Rattus norvegicus [6] = species on record: Rattus norvegicus; experiment: Percent inhibition of residual insulin release from rat pancreatic islets in the presence of 16.7 mM glucose at 10 uM concentration; type: functional; method in brief: as §1
[7] = pKa value determined at 20 °C
Rattus norvegicus [8] = species on record: Rattus norvegicus; experiment: Percent inhibition of residual insulin release from rat pancreatic islets in the presence of 16.7mM glucose at 0.1 uM concentration; type: functional
Method in brief: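 Islets isolated by collagenase from fed Wistar rats (180–220 g). Groups of 10 islets preincubated 30 min at 37 °C in bicarbonate salt medium with 2.8 mM glucose, 0.5% dialyzed albumin, gassed O2/CO2 95:5. Then incubated 90 min at 37 °C with 16.7 mM glucose plus drug. Insulin measured by radioimmunoassay against rat insulin; expressed as % of drug-free 16.7 mM glucose control; mean ± SEM (n).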

Row | SMILES | Selectivity (Rattus norvegicus [1]) | RIS (Rattus norvegicus [2]) | EC50 (Rattus norvegicus [3]) | RIS (Rattus norvegicus [4]) | IC50 (Rattus norvegicus [5]) | RIS (Rattus norvegicus [6]) | pKa [7] | RIS (Rattus norvegicus [8])
1 | O=S1(=O)NC(NC2CCC2)=Nc2ccc(F)cc21 | 55 | 58.2% | 71.8 µM | 5.9% | 1.3 µM | 7.8% | – | –
2 | CC(C)C(C)NC1=NS(=O)(=O)c2cc(Cl)ccc2N1 (stereo not drawn) | <0.12 | 88.1% | 1.2 µM | 11% | > 10 µM | 62.7% | – | –
3 | O=S1(=O)N=C(NC2CC2)Nc2ccc(Cl)cc21 | 56 | 84% | 190 µM | 5.8% | 3.4 µM | 26.6% | – | –
4 | CCNC1=NS(=O)(=O)c2cc(Cl)ccc2N1 | >40 | 29.2% | 39.9 µM | 2.1% | < 1 µM | 10.7% | – | –
5 | CNC1=NS(=O)(=O)c2cc(Br)ccc2N1 | 17 | 69.9% | 31 µM | 6.4% | 1.8 µM | 7.3% | – | –
6 | O=S1(=O)NC(NC2CC2)=Nc2ccc(Br)cc21 | 29 | 85.1% | 89.4 µM | 4.6% | 3.1 µM | 21.1% | – | –
7 | CCCNC1=NS(=O)(=O)c2cc(Br)ccc2N1 | >0.6 | – | 5.9 µM | 7.1% | < 10 µM | 34.7% | – | –
8 | O=S1(=O)NC(NC2CC2)=Nc2ccc(F)cc21 | >58 | 104.5% | > 300 µM | 7.5% | 5.1 µM | 32.5% | – | –
9 | O=S1(=O)NC(NCC2CC2)=Nc2ccc(Cl)cc21 | <4 | – | 41.2 µM | 15.2% | > 10 µM | 65.9% | – | –
10 | CCCNC1=NS(=O)(=O)c2cc(Cl)ccc2N1 | 21 | 83.4% | 55.5 µM | 3.6% | – | 14.2% | – | –
11 | CCC(CC)NC1=NS(=O)(=O)c2cc(Cl)ccc2N1 | 21 | 93.7% | 93.6 µM | 8.1% | 4.5 µM | 31.7% | – | –
12 | CC(C)NC1=NS(=O)(=O)c2cc(Cl)ccc2N1 | 52 | – | 36.3 µM | 5.7% | – | 4.9% | 9.51 | –
13 | CC(C)NC1=NS(=O)(=O)c2cc(I)ccc2N1 | 3.7 | 74.8% | 7.7 µM | 5.6% | 2.1 µM | 9.6% | 9.28 | 99.2%
14 | CCC(C)NC1=NS(=O)(=O)c2cc(F)ccc2N1 (stereo not drawn) | 25 | 64.6% | 39.2 µM | 5.9% | 1.6 µM | 6.9% | – | –
15 | CCNC1=NS(=O)(=O)c2cc(Br)ccc2N1 | >6 | 38.1% | 6.2 µM | 4.6% | < 1 µM | 6.5% | – | –
16 | CCNC1=NS(=O)(=O)c2cc(F)ccc2N1 | >300 | 50.8% | > 300 µM | 6.3% | 1 µM | 8.6% | – | –
17 | CCCNC1=NS(=O)(=O)c2cc(F)ccc2N1 | 83 | 69.2% | 166 µM | 7.7% | 2 µM | 15.1% | – | –
18 | CC(C)C(C)NC1=NS(=O)(=O)c2cc(I)ccc2N1 (stereo not drawn) | <0.02 | 91.9% | 0.94 µM | 51.7% | > 50 µM | 86.2% | – | –
19 | CCC(C)NC1=NS(=O)(=O)c2cc(Br)ccc2N1 (stereo not drawn) | 1.4 | 92.5% | 5.6 µM | 4% | 4 µM | 26.8% | – | –
20 | O=S1(=O)NC(NCC2CC2)=Nc2ccc(F)cc21 | >15 | – | 146 µM | 6.4% | < 10 µM | 39.8% | – | –

Row | SMILES | Selectivity (Rattus norvegicus [1]) | RIS (Rattus norvegicus [2]) | EC50 (Rattus norvegicus [3]) | RIS (Rattus norvegicus [4]) | IC50 (Rattus norvegicus [5]) | RIS (Rattus norvegicus [6]) | pKa [7] | RIS (Rattus norvegicus [8])
21 | O=S1(=O)NC(NC2CCCC2)=Nc2ccc(F)cc21 | 32 | 68.8% | 58 µM | 5.4% | 1.8 µM | 6.6% | – | –
22 | O=S1(=O)NC(NC2CCC2)=Nc2ccc(I)cc21 | >2.2 | – | 22.2 µM | – | < 10 µM | 30.6% | – | –
23 | CNC1=NS(=O)(=O)c2cc(F)ccc2N1 | >136 | 76.1% | > 300 µM | 5.7% | 2.2 µM | 7.7% | – | –
24 | C=CCNC1=Nc2ccc(F)cc2S(=O)(=O)N1 | >111 | 84.1% | > 300 µM | 4.1% | 2.7 µM | 12.8% | – | –
25 | CC(C)C(C)NC1=NS(=O)(=O)c2cc(Br)ccc2N1 (stereo not drawn) | < 0.26 | 97.2% | 2.6 µM | 21.4% | > 10 µM | 98.4% | – | –
26 | CCC(C)NC1=NS(=O)(=O)c2cc(Cl)ccc2N1 (stereo not drawn) | 5 | 85.4% | 15.5 µM | 5.5% | 3.1 µM | 19.9% | – | –
27 | CNC1=NS(=O)(=O)c2cc(Cl)ccc2N1 | 129 | 55.1% | 142 µM | 2.4% | 1.1 µM | 4.4% | – | –
28 | CCC(C)NC1=NS(=O)(=O)c2cc(I)ccc2N1 (stereo not drawn) | <0.13 | 84.2% | 1.3 µM | 22.5% | > 10 µM | 64.8% | – | –
29 | CC(C)NC1=NS(=O)(=O)c2cc(F)ccc2N1 | 54 | – | – | 3.3% | 0.8 µM | 3.7% | 9.63 | –
30 | O=S1(=O)N=C(NC2CCC2)Nc2ccc(Cl)cc21 | 27 | 60.2% | 34.9 µM | 8.1% | 1.3 µM | 6.4% | – | –
31 | C=CCNC1=Nc2ccc(Br)cc2S(=O)(=O)N1 | 1.1 | 77.2% | 3 µM | 4.8% | 2.8 µM | 23.7% | – | –
32 | O=S1(=O)NC(NC2CCC2)=Nc2ccc(Br)cc21 | 20 | 54.8% | 21.7 µM | 6.1% | 1.1 µM | 9.6% | – | –
33 | CCC(C)(C)NC1=NS(=O)(=O)c2cc(Cl)ccc2N1 | <0.029 | – | 0.29 µM | – | > 10 µM | 83.2% | – | –
34 | CC(C)(C)NC1=NS(=O)(=O)c2cc(Cl)ccc2N1 | <0.14 | – | 1.4 µM | – | > 10 µM | 64.4% | – | –
35 | CC(C)NC1=NS(=O)(=O)c2cc(Br)ccc2N1 | 9.6 | – | – | 6.7% | 0.5 µM | 8.1% | 9.41 | 91%
36 | CC(C)C(C)NC1=NS(=O)(=O)c2cc(F)ccc2N1 (stereo not drawn) | 9 | 87.7% | 26.4 µM | 7.9% | 2.8 µM | 10.6% | – | –
37 | C=CCNC1=Nc2ccc(Cl)cc2S(=O)(=O)N1 | 9 | 87.9% | 28.9 µM | 7.8% | 3.1 µM | 17.3% | – | –
38 | CCC(CC)NC1=NS(=O)(=O)c2cc(I)ccc2N1 | <7.9 | – | 79.1 µM | 17% | > 10 µM | 67% | – | –
39 | CC1=Nc2ccc(Cl)cc2S(=O)(=O)N1 [DIAZOXIDE] | – | – | 22.4 µM | 26.7% | – | – | – | –
40 | CC(N/C(=N\C#N)Nc1ccncc1)C(C)(C)C (stereo not drawn) [PINACIDIL ANHYDROUS] | – | 97.7% | 0.35 µM | 88.8% | > 100 µM | – | – | –
